Assay results as given in ChEMBL document CHEMBL3112446, “Discovery and optimization of a new class of pyruvate kinase inhibitors as potential therapeutics for the treatment of methicillin-resistant Staphylococcus aureus infections” (Bioorg Med Chem, 2014).
pIC50: −log10 of the molar value. ≈ marks a conversion by molar mass, not a printed value.

Columns and labels:
[1] = tested on: Staphylococcus aureus; experiment: Inhibition of methicillin-resistant Staphylococcus aureus pyruvate kinase at 10 uM
Summary of the method: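 His-tagged MRSA PK. Compounds diluted in 100% DMSO. Percent inhibition reported at the highest concentration tested, 10 µM.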

[2] = Inhibition of methicillin-resistant Staphylococcus aureus pyruvate kinase; conditions: for pIC50: read-out: IC50
Summary of the method: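 His-tagged MRSA PK. Compounds diluted in 100% DMSO. IC50 calculated from a triplicate 15-point titration.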

[3] = tested on: Staphylococcus aureus; experiment: Antibacterial activity against Staphylococcus aureus ATCC 29213 by two fold serial dilution method; assay type: functional
[4] = target: Pyruvate kinase PKM (Homo sapiens) (UniProt P14618); experiment: Inhibition human pyruvate kinase M2 at 10 uM
Summary of the method: (§1)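 His-tagged recombinant human PK isoforms were used. Compounds were diluted in 100% DMSO and tested at 10 µM, the highest concentration tested. Values are percent inhibition of enzymatic activity.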

[5] = target: Pyruvate kinase PKLR (Homo sapiens) (UniProt P30613); experiment: Inhibition human pyruvate kinase R at 10 uM; summary of the method: as §1
[6] = target: Pyruvate kinase PKLR (Homo sapiens) (UniProt P30613); experiment: Inhibition human pyruvate kinase L at 10 uM; summary of the method: as §1
[7] = target: Pyruvate kinase PKM (Homo sapiens) (UniProt P14618); experiment: Inhibition human pyruvate kinase M1 at 10 uM; summary of the method: as §1
[8] = tested on: HEK293; experiment: Cytotoxicity against HEK293 cells assessed as cell viability at 100 ug/ml; assay type: cell-based; conditions: human
[9] = tested on: HEK293; experiment: Cytotoxicity against HEK293 cells assessed as cell viability at 1 ug/ml; assay type: cell-based; conditions: human
[10] = tested on: HEK293; experiment: Cytotoxicity against HEK293 cells assessed as cell viability at 10 ug/ml; assay type: cell-based; conditions: human
[11] = tested on: Staphylococcus aureus; experiment: Inhibition of methicillin-resistant Staphylococcus aureus pyruvate kinase at 1 uM
[12] = tested on: Staphylococcus aureus; experiment: Antibacterial activity against methicillin-resistant Staphylococcus aureus MW2 by two fold serial dilution method; assay type: functional
[13] = tested on: Staphylococcus aureus; experiment: Ratio of MIC90 for Staphylococcus aureus ATCC 29213 in presence of efflux inhibitor verapamil to MIC90 for Staphylococcus aureus ATCC 29213 in absence of efflux inhibitor verapamil; assay type: functional
Summary of the method: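 S. aureus ATCC 29213 broth microdilution in 96-well format, run in parallel in CAMHB with and without verapamil (200 mg/L, sub-inhibitory). Compounds were twofold serially diluted in DMSO and added to ~2.5 × 10^5 CFU/ml. Plates were incubated 18–24 h at 37 °C and read at OD600, with inhibitor-only wells subtracted as background. MIC is the lowest concentration giving complete growth inhibition versus compound-free wells, in duplicate or triplicate. The ratio compares the MIC with verapamil to the MIC without.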

[14] = tested on: Staphylococcus aureus; experiment: Antibacterial activity against Staphylococcus aureus ATCC 29213 by two fold serial dilution method in presence of efflux inhibitor verapamil; assay type: functional
Summary of the method: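 S. aureus ATCC29213, 96-well twofold broth microdilution in CAMHB with verapamil 200 mg/L (sub-inhibitory) versus plain CAMHB. Incubated 18–24 h at 37 °C, OD600 read, compound-plus-medium background subtracted. MIC is the lowest concentration giving complete growth inhibition relative to compound-free wells.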

Sequence of Pyruvate kinase PKM (Homo sapiens) (P14618 2-531 limits assumed): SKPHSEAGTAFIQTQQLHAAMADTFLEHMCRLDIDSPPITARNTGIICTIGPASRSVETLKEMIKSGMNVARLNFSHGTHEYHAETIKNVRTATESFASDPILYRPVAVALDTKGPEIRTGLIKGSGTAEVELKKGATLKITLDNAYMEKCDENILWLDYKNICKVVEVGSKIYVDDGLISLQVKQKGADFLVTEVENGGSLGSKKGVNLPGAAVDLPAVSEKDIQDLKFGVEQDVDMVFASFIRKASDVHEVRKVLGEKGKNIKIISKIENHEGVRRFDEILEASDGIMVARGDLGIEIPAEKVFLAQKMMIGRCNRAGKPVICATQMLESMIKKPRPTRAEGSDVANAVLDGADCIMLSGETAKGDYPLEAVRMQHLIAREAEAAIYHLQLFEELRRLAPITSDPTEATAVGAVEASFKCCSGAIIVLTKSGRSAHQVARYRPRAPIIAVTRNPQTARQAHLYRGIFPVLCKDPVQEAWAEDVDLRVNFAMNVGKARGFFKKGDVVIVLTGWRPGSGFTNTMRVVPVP
Sequence of Pyruvate kinase PKLR (Homo sapiens) (P30613 whole entry, looked up): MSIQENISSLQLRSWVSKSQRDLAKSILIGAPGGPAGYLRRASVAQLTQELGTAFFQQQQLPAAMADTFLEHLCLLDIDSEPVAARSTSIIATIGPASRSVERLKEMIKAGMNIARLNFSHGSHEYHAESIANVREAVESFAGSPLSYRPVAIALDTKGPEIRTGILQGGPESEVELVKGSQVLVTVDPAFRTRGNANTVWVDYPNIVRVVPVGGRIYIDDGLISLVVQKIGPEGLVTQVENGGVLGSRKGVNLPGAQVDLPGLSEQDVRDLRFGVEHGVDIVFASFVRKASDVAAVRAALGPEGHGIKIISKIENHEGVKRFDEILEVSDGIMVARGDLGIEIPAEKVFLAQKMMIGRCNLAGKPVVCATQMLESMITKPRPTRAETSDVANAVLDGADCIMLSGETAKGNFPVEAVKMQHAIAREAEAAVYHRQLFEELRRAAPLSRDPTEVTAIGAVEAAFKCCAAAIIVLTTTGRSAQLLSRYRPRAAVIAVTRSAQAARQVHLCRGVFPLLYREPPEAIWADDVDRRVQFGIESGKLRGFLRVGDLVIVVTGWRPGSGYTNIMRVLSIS

Row | Structure (SMILES) | inhibition [1] [%] | pIC50 [2] | MIC>98 [3] [µg/mL] | inhibition [4] [%] | inhibition [5] [%] | inhibition [6] [%] | inhibition [7] [%] | also measured
1 | Brc1cc2cc(-c3cc4ccccc4[nH]3)[nH]c2cc1Br | 39 | – | – | – | – | – | – | –
2 | Brc1ccc2cc(/C=C/c3cc4ccc(Br)cc4[nH]3)[nH]c2c1 | – | 8.41 | >64 | – | – | – | – | –
3 | Brc1ccc2cc(C#Cc3cc4ccccc4[nH]3)[nH]c2c1 | – | 8.15 | >64 | – | – | – | – | –
4 | Brc1ccc2c(c1)cc(-c1cc3ccc(Br)cc3[nH]1)n2CCN1CCOCC1 | 101 | 8.92 | >64 | 3.5 | 50.7 | 32.1 | 13.1 | –
5 | COCn1c(-c2cc3ccc(Br)cc3[nH]2)cc2cc(Br)ccc21 | – | 8.72 | >64 | – | – | – | – | Cell viability [8]: 73%; Cell viability [9]: 123%; Cell viability [10]: 102%
6 | Brc1ccc2cc(CCc3cc4ccc(Br)cc4[nH]3)[nH]c2c1 | 93.4 | 8.19 | >64 | 1.3 | 24.1 | 9.7 | 9.9 | Cell viability [8]: 85%; Cell viability [9]: 104%; Cell viability [10]: 92%
7 | Brc1ccc2cc(-c3ccc(-c4cc5ccc(Br)cc5[nH]4)s3)[nH]c2c1 | – | – | >64 | – | – | – | – | inhibition [11]: 28%
8 | OCCn1c(-c2cc3ccc(Br)cc3[nH]2)cc2cc(Br)ccc21 | 101 | 8.89 | 2 (≈ 4.61 µM) | 12.1 | 25.2 | 6.8 | 14.6 | –
9 | Brc1ccc2[nH]c(-c3cc4ccccc4[nH]3)cc2c1 | 36 | – | – | – | – | – | – | –
10 | Brc1ccc2cc(-c3ccc(-c4cc5ccccc5[nH]4)cc3)[nH]c2c1 | – | 8.25 | >64 | – | – | – | – | –
11 | Brc1ccc2cc(-c3cc4cc(Br)c(Br)cc4[nH]3)[nH]c2c1 | 94.1 | 8.82 | 0.5 (≈ 1.07 µM) | 15.8 | 33.4 | 23.7 | 8.6 | Cell viability [8]: 63%; Cell viability [9]: 102%; Cell viability [10]: 71%
12 | Brc1ccc2[nH]c(-c3cc4ccccc4s3)cc2c1 | – | – | >64 | – | – | – | – | inhibition [11]: 42%
13 | Brc1ccc2[nH]c(/C=C/c3cc4ccc(Br)cc4[nH]3)cc2c1 | – | 8.39 | >64 | – | – | – | – | –
14 | COc1ccc2[nH]c(-c3cc4ccc(Br)cc4[nH]3)cc2c1 | – | 8.60 | >64 | – | – | – | – | Cell viability [8]: 72%; Cell viability [9]: 107%; Cell viability [10]: 88%
15 | Brc1ccc2[nH]c(-c3nc4ccc(Br)cc4s3)cc2c1 | – | 8.39 | >64 | – | – | – | – | –
16 | Brc1ccc2cc(-c3ccc(-c4cc5ccc(Br)cc5[nH]4)cc3)[nH]c2c1 | – | – | >64 | – | – | – | – | inhibition [11]: 54%
17 | Brc1ccc2[nH]c(-c3cc4cc(Br)c(Br)cc4[nH]3)cc2c1 | – | 8.80 | 1 (≈ 2.13 µM) | – | – | – | – | –
18 | Fc1ccc2[nH]c(-c3cc4ccc(Br)cc4[nH]3)cc2c1 | – | 8.55 | – | – | – | – | – | MIC [12]: 0.5 µg/mL (≈ 1.52 µM)
19 | Brc1ccc2cc(-c3cc4ccc(Br)cc4[nH]3)[nH]c2c1 | 84.9 | 8.15 | – | 0.1 | 18.3 | 7.9 | 10.3 | Ratio [13]: 32; Cell viability [8]: 118%; Cell viability [9]: 103%; Cell viability [10]: 106%; MIC [14]: 0.5 µg/mL
20 | Cn1c(-c2cc3cc(Br)ccc3[nH]2)cc2ccc(Br)cc21 | 25 | – | – | – | – | – | – | IC50 [2]: Not Active
21 | Brc1ccc2[nH]c(-c3nc4ccccc4s3)cc2c1 | – | 6.45 | >64 | – | – | – | – | –
22 | Cn1c(C#Cc2cc3ccc(Br)cc3n2C)cc2ccc(Br)cc21 | 27 | – | – | – | – | – | – | –

Row | Structure (SMILES) | inhibition [1] [%] | pIC50 [2] | MIC>98 [3] [µg/mL] | inhibition [4] [%] | inhibition [5] [%] | inhibition [6] [%] | inhibition [7] [%] | also measured
23 | Brc1ccc2cc(-c3cc4ccccc4[nH]3)[nH]c2c1 | – | 7.67 | 2 (≈ 6.43 µM) | – | – | – | – | –
24 | COc1cc(-c2cc3ccccc3[nH]2)ccc1-c1cc2ccc(Br)cc2[nH]1 | 62.2 | 8.68 | >64 | 14.6 | 13.5 | 4.3 | 7.3 | –
25 | Brc1ccc2[nH]c(-c3cc4ccccc4o3)cc2c1 | 45 | – | – | – | – | – | – | –
26 | Brc1ccc2[nH]c(-c3cc4ccc(Br)cc4[nH]3)cc2c1 | 97.8 | 8.66 | – | 8.7 | 13.6 | 6.1 | 6.9 | MIC [12]: 0.5 µg/mL (≈ 1.28 µM)
27 | Brc1ccc2cc(/C=C/c3cc4ccccc4[nH]3)[nH]c2c1 | 93.4 | 8.35 | >64 | -0.9 | 23.8 | 12.9 | 16.1 | Cell viability [8]: 115%; Cell viability [9]: 107%; Cell viability [10]: 114%
28 | O=C(Cn1c(-c2cc3ccc(Br)cc3[nH]2)cc2cc(Br)ccc21)N1CCOCC1 | – | 8.22 | >64 | – | – | – | – | –
29 | Brc1ccc2[nH]c(-c3cc4cc(Br)ccc4[nH]3)cc2c1 | 71 | 8.52 | – | 0.5 | 24.4 | 9.8 | 12.3 | –
30 | Brc1ccc2[nH]c(CCc3cc4ccc(Br)cc4[nH]3)cc2c1 | – | 8.20 | >64 | – | – | – | – | –
31 | Brc1ccc2cc(C#Cc3cc4ccc(Br)cc4[nH]3)[nH]c2c1 | – | 8.62 | >64 | – | – | – | – | –
32 | Brc1ccc2cc(-c3cccc(-c4cc5ccccc5[nH]4)c3)[nH]c2c1 | 36 | – | – | – | – | – | – | –
33 | Brc1ccc2[nH]c(C#Cc3cc4ccc(Br)cc4[nH]3)cc2c1 | 86.3 | 8.33 | 16 (≈ 38.6 µM) | 8.7 | 27.8 | 14 | 19.5 | –
34 | Brc1cc2cc(-c3cc4cc(Br)c(Br)cc4[nH]3)[nH]c2cc1Br | 97.6 | 8.70 | – | 2.3 | 20.7 | 8.2 | 11.1 | Ratio [13]: 4; MIC [14]: 16 µg/mL
35 | O=[N+]([O-])c1cc(-c2cc3ccccc3[nH]2)ccc1-c1cc2ccc(Br)cc2[nH]1 | 86.2 | 8.74 | 2 (≈ 4.63 µM) | 6.8 | 0 | -8.9 | 9.5 | –
36 | Brc1ccc2cc(-c3nc4ccccc4s3)[nH]c2c1 | 89.8 | 6.82 | >64 | 3 | 21.6 | 7.8 | 12.4 | –
37 | O=C(O)Cn1c(-c2cc3ccc(Br)cc3[nH]2)cc2cc(Br)ccc21 | – | 7.95 | >64 | – | – | – | – | –
38 | Cn1c(-c2cc3ccc(Br)cc3[nH]2)cc2cc(Br)ccc21 | 99 | 9.00 | >64 | 9.1 | 2.7 | 2.8 | 13.9 | –
39 | Cn1c(C#Cc2cc3ccc(Br)cc3[nH]2)cc2ccc(Br)cc21 | – | 7.86 | >64 | – | – | – | – | –
40 | CN1CCN(CCn2c(-c3cc4ccc(Br)cc4[nH]3)cc3cc(Br)ccc32)CC1 | 100 | 8.70 | 4 (≈ 7.75 µM) | 1.7 | 26.1 | 16.8 | 3.2 | –
41 | Brc1ccc2cc(-c3cc4ccccc4s3)[nH]c2c1 | – | 7.85 | >64 | – | – | – | – | –
42 | Brc1ccc2cc(-c3cc4ccccc4o3)[nH]c2c1 | 95.9 | 6.97 | >64 | 0.4 | -5.5 | -6 | 5.3 | –
43 | Brc1ccc2cc(-c3cc4cc(-c5ccccc5)ccc4[nH]3)[nH]c2c1 | – | 8.66 | >64 | – | – | – | – | –
